Assay results published in ChEMBL document CHEMBL4382192, “Discovery of a potent dual ALK and EGFR T790M inhibitor” (Eur J Med Chem, 2017).

Key:
[1] = molecular target: Calcium/calmodulin-dependent protein kinase kinase 1 (Homo sapiens) (UniProt Q8N5S9); test: Binding affinity to wild-type human partial length CAMKK1 (R65 to E414 residues) expressed in bacterial expression system assessed as residual binding level at 1 uM by Kinomescan method relative to control
[2] = molecular target: NUAK family SNF1-like kinase 1 (Homo sapiens) (UniProt O60285); test: Binding affinity to wild-type human partial length ARK5 (E25 to I332 residues) expressed in bacterial expression system assessed as residual binding level at 1 uM by Kinomescan method relative to control
[3] = molecular target: RAF proto-oncogene serine/threonine-protein kinase (Homo sapiens) (UniProt P04049); test: Binding affinity to wild-type human partial length RAF1 (I330 to T640 residues) expressed in bacterial expression system assessed as residual binding level at 1 uM by Kinomescan method relative to control
[4] = molecular target: Mitogen-activated protein kinase kinase kinase 6 (Homo sapiens) (UniProt O95382); test: Binding affinity to wild-type human partial length ASK2 (M278 to R972 residues) expressed in mammalian expression system assessed as residual binding level at 1 uM by Kinomescan method relative to control
[5] = molecular target: Serine/threonine-protein kinase PAK 1 (Homo sapiens) (UniProt Q13153); test: Binding affinity to wild-type human partial length PAK1 (S149 to H545 residues) expressed in bacterial expression system assessed as residual binding level at 1 uM by Kinomescan method relative to control
[6] = molecular target: Phosphatidylinositol 4,5-bisphosphate 3-kinase catalytic subunit delta isoform (Homo sapiens) (UniProt O00329); test: Binding affinity to wild-type human partial length PIK3CD (R108 to Q1044 residues) expressed in mammalian expression system assessed as residual binding level at 1 uM by Kinomescan method relative to control
[7] = molecular target: Serine/threonine-protein kinase Nek10 (Homo sapiens) (UniProt Q6ZWH5); test: Binding affinity to wild-type human partial length NEK10 (L488 to R809 residues) expressed in mammalian expression system assessed as residual binding level at 1 uM by Kinomescan method relative to control
[8] = molecular target: Serine/threonine-protein kinase TAO1 (Homo sapiens) (UniProt Q7L7X3); test: Binding affinity to wild-type human partial length TAOK1 (M1 to A320 residues) expressed in mammalian expression system assessed as residual binding level at 1 uM by Kinomescan method relative to control
[9] = molecular target: Cyclin-dependent kinase 14 (Homo sapiens) (UniProt O94921); test: Binding affinity to wild-type human full length PFTK1 (M1 to H451 residues) expressed in bacterial expression system assessed as residual binding level at 1 uM by Kinomescan method relative to control
Summary of the method: (§1)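 Single-point kinome-wide KINOMEscan binding panel, test compound at 1 μM, run by the provider's standard protocol.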

[10] = Clearance in mouse at 10 mg/kg, po; format: ADME, organism-based; settings: in vivo
[11] = molecular target: Ribosomal protein S6 kinase alpha-1 (Homo sapiens) (UniProt Q15418); test: Binding affinity to wild-type human partial length C-terminal RSK1 kinase domain 2 (P360 to L681 residues) expressed in bacterial expression system assessed as residual binding level at 1 uM by Kinomescan method relative to control
[12] = molecular target: 3-phosphoinositide-dependent protein kinase 1 (Homo sapiens) (UniProt O15530); test: Binding affinity to wild-type human full length PDPK1 (M1 to Q556 residues) expressed in bacterial expression system assessed as residual binding level at 1 uM by Kinomescan method relative to control; summary of the method: as §1
[13] = molecular target: Mitogen-activated protein kinase kinase kinase kinase 5 (Homo sapiens) (UniProt Q9Y4K4); test: Binding affinity to wild-type human partial length MAP4K5 (M1 to P297 residues) expressed in bacterial expression system assessed as residual binding level at 1 uM by Kinomescan method relative to control
[14] = molecular target: Receptor tyrosine-protein kinase erbB-4 (Homo sapiens, UniProt Q15303); test: Inhibition of recombinant N-terminal GST-tagged human ErbB4 cytoplasmic domain expressed in baculovirus expression system by Z-LYTE assay
[15] = molecular target: Receptor-interacting serine/threonine-protein kinase 2 (Homo sapiens) (UniProt O43353); test: Binding affinity to wild-type human partial length RIPK2 (M1 to K310 residues) expressed in bacterial expression system assessed as residual binding level at 1 uM by Kinomescan method relative to control
[16] = molecular target: 5'-AMP-activated protein kinase catalytic subunit alpha-2 (Homo sapiens) (UniProt P54646); test: Binding affinity to wild-type human partial length AMPK alpha2 (M1 to E306 residues) expressed in bacterial expression system assessed as residual binding level at 1 uM by Kinomescan method relative to control
CYP2D6 = CYP2D6 (Homo sapiens, UniProt P10635); test: Residual activity of CYP2D6 in human liver microsomes at 10 uM using dextromethorphan O-demethylase as substrate preincubated for 5 mins followed by NADPH addition measured after 15 mins by LC/MS/MS analysis relative to control; settings: probe dextromethorphan (O-demethylation)
[17] = molecular target: Serine/threonine-protein kinase SIK3 (Homo sapiens) (UniProt Q9Y2K2); test: Binding affinity to wild-type human partial length QSK (A90 to L395 residues) expressed in mammalian expression system assessed as residual binding level at 1 uM by Kinomescan method relative to control
[18] = molecular target: Muscle, skeletal receptor tyrosine-protein kinase (Homo sapiens) (UniProt O15146); test: Binding affinity to wild-type human partial length MUSK (M553 to V869 residues) expressed in bacterial expression system assessed as residual binding level at 1 uM by Kinomescan method relative to control
[19] = molecular target: Mitogen-activated protein kinase 3 (Homo sapiens) (UniProt P27361); test: Binding affinity to wild-type human full length ERK1 (M1 to P379 residues) expressed in bacterial expression system assessed as residual binding level at 1 uM by Kinomescan method relative to control; summary of the method: as §1
[20] = molecular target: Serine/threonine-protein kinase ULK3 (Homo sapiens) (UniProt Q6PHR2); test: Binding affinity to wild-type human partial length ULK3 (M1 to Q290 residues) expressed in mammalian expression system assessed as residual binding level at 1 uM by Kinomescan method relative to control
[21] = molecular target: Insulin receptor-related protein (Homo sapiens) (UniProt P14616); test: Binding affinity to wild-type human partial length INSRR (R950 to E1278 residues) expressed in bacterial expression system assessed as residual binding level at 1 uM by Kinomescan method relative to control
[22] = molecular target: Serine/threonine-protein kinase Nek11 (Homo sapiens) (UniProt Q8NG66); test: Binding affinity to wild-type human partial length NEK11 (M1 to E313 residues) expressed in mammalian expression system assessed as residual binding level at 1 uM by Kinomescan method relative to control
[23] = tested on: Tyrosine-protein kinase ABL1 (Homo sapiens), P00519 [M351T]; test: Binding affinity to human phosphorylated ABL1 M351T mutant (S229 to K512 residues) expressed in mammalian expression system assessed as residual binding level at 1 uM by Kinomescan method relative to control
Summary of the method: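 Kinome-wide selectivity panel run by the KINOMEscan method, with the test compound at a single concentration of 1 μM. Wild-type and mutant kinases were profiled in the same screen.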

Serine/threonine-protein kinase PAK 1 (Homo sapiens), sequence (Q13153 whole entry, the tested form may be a part, canonical isoform): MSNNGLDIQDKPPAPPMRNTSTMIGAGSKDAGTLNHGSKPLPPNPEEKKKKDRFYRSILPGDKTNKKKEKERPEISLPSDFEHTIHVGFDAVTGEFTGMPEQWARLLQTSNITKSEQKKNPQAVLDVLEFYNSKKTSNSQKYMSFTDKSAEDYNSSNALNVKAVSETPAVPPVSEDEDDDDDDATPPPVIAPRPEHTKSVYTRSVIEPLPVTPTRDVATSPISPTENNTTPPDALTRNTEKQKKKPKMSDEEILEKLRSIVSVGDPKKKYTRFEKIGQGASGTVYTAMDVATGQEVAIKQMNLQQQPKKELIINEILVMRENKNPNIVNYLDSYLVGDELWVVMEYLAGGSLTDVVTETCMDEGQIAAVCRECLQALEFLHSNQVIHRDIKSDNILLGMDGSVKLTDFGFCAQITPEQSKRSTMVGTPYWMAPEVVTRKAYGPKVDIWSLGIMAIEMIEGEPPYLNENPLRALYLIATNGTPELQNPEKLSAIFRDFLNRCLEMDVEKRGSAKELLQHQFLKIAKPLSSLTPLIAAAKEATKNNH
NUAK family SNF1-like kinase 1 (Homo sapiens), sequence (O60285 whole entry, the tested form may be a part): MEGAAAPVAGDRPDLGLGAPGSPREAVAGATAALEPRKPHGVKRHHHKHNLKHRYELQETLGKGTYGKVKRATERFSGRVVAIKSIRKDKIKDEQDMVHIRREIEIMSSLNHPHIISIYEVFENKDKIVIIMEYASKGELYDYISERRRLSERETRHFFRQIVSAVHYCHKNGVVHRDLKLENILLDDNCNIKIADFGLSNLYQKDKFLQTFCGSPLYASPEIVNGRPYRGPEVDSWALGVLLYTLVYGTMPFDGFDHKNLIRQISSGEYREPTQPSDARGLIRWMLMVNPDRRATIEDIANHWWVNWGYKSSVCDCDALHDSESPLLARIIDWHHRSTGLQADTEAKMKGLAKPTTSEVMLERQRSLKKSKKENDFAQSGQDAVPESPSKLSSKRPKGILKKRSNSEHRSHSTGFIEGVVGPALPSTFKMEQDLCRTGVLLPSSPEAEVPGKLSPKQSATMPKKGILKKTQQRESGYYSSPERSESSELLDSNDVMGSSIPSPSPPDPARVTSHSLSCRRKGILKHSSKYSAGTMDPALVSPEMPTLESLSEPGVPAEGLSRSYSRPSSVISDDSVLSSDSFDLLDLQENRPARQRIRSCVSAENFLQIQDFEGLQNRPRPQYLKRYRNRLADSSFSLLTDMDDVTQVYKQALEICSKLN
5'-AMP-activated protein kinase catalytic subunit alpha-2 (Homo sapiens), sequence (P54646 whole entry, looked up, the tested form may be a part): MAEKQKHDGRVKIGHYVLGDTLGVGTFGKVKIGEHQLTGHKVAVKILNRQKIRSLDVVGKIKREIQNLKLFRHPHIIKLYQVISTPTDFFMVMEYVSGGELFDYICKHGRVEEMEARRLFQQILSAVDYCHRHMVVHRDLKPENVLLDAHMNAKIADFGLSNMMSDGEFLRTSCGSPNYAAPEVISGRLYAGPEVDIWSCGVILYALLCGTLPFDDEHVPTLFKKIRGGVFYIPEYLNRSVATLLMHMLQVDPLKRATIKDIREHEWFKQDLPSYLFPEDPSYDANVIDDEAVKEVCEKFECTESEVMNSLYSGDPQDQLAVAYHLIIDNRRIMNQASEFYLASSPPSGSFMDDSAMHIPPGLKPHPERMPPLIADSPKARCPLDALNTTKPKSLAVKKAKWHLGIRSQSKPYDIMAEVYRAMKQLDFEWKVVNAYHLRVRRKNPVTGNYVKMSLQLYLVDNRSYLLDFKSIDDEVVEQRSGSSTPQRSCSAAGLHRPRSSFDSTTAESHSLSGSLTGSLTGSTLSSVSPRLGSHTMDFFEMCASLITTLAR
3-phosphoinositide-dependent protein kinase 1 (Homo sapiens), sequence (O15530 whole entry, the tested form may be a part): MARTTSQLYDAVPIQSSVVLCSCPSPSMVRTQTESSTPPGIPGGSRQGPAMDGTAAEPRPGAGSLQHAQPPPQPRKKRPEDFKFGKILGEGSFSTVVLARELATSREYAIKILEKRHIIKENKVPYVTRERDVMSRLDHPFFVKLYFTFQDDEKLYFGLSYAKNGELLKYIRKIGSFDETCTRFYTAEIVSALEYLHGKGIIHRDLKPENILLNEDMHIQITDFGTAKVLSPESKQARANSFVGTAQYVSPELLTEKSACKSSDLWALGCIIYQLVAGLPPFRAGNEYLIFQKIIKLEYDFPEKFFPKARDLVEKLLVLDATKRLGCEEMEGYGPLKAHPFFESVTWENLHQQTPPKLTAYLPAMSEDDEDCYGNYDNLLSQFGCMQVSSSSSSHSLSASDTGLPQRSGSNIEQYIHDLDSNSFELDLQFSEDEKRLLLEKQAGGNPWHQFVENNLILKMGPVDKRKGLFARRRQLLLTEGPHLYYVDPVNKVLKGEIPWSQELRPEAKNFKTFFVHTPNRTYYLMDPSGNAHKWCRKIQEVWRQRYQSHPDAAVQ
Calcium/calmodulin-dependent protein kinase kinase 1 (Homo sapiens), sequence (Q8N5S9 whole entry, looked up, the tested form may be a part): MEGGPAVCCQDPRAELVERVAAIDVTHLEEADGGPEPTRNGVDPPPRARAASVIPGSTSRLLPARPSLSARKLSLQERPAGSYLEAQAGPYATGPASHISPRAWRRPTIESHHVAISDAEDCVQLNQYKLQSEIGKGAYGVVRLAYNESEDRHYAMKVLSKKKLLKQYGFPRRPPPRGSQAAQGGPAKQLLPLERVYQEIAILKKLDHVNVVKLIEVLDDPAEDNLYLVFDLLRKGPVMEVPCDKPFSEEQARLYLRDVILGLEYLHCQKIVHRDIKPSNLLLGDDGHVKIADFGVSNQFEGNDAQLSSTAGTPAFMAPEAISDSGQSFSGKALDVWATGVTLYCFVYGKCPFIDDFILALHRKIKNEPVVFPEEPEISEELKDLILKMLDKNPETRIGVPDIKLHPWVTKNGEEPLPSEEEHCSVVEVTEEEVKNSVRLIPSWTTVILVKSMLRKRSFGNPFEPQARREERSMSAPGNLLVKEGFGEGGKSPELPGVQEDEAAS
Serine/threonine-protein kinase TAO1 (Homo sapiens), sequence (Q7L7X3 whole entry, the tested form may be a part): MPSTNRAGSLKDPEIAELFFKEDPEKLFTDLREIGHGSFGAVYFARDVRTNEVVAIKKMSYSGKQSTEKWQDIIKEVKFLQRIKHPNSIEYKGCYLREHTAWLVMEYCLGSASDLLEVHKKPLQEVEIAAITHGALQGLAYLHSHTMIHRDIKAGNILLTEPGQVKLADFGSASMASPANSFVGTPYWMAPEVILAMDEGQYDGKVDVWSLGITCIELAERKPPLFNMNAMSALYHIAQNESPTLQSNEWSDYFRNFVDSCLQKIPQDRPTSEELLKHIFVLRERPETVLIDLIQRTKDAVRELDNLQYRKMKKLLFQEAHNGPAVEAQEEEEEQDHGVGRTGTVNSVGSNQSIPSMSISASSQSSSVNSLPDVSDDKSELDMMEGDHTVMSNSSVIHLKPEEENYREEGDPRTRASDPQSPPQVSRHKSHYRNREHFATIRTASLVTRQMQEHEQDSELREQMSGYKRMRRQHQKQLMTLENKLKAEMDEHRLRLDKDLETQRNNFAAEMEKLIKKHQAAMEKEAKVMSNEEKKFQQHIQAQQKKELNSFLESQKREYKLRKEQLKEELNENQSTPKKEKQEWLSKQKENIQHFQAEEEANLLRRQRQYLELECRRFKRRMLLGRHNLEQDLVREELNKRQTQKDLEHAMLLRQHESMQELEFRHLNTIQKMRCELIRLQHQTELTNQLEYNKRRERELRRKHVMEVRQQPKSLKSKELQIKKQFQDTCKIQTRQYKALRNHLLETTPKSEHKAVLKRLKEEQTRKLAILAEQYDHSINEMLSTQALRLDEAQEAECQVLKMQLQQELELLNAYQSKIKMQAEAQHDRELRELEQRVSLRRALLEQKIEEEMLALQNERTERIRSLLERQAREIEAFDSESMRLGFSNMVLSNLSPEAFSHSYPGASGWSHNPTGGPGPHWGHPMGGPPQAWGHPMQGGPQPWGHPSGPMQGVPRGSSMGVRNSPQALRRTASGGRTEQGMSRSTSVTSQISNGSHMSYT
CYP2D6, sequence (P10635 whole entry, the tested form may be a part): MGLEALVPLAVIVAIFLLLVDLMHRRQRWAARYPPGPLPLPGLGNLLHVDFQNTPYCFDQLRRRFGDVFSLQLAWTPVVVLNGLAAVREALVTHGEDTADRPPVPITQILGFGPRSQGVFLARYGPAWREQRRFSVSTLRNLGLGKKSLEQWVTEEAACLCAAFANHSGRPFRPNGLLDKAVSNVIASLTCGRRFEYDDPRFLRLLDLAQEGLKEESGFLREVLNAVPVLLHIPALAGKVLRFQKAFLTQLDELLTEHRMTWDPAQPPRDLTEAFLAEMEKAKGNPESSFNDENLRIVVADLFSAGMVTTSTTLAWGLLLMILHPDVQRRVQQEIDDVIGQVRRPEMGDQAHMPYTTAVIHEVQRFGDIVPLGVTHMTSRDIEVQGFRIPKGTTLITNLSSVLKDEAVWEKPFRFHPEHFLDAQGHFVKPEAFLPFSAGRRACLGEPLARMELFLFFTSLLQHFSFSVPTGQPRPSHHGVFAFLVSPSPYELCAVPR
RAF proto-oncogene serine/threonine-protein kinase (Homo sapiens), sequence (P04049 whole entry, the tested form may be a part): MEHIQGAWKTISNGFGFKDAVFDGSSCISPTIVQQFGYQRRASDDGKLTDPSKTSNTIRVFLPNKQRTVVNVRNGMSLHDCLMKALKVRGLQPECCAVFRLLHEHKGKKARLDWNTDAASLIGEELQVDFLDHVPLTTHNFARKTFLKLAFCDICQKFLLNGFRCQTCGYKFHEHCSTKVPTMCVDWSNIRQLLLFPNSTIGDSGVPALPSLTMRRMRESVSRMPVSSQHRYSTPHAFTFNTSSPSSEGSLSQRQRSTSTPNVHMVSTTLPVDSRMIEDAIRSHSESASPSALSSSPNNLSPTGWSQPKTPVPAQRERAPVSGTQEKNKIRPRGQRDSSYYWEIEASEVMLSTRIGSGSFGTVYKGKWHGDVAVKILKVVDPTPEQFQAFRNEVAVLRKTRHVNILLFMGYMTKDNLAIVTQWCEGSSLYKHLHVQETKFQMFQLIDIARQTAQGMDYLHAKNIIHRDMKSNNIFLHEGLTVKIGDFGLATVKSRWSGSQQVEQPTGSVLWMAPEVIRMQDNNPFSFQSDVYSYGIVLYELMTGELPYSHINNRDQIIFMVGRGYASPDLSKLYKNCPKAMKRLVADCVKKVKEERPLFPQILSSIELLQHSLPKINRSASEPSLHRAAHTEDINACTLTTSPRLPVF

C=CC(=O)Nc1cc(Nc2ncc(Cl)c(Nc3ccccc3S(=O)(=O)C(C)C)n2)c(OC)cc1N(C)CCN(C)C
Activity [1]: 2.8%
Activity [2]: 8.1%
Activity [3]: 88%
Activity [4]: 21%
Activity [5]: 65%
Activity [6]: 75%
Activity [7]: 28%
Activity [8]: 0.45%
Activity [9]: 83%
CL/F [10]: 115 mL/min/kg
Activity [11]: 44%
Activity [12]: 94%
Activity [13]: 66%
IC50 [14]: 3 nM
Activity [15]: 81%
Activity [16]: 23%
Activity at […], 10 µM (CYP2D6): 90%
Activity [17]: 61%
Activity [18]: 92%
Activity [19]: 77%
Activity [20]: 7.7%
Activity [21]: 0.25%
Activity [22]: 100%
Activity [23]: 9.5%
